Experimental data taken from ChEMBL document CHEMBL4190216, “Asymmetric 1,5-diarylpenta-1,4-dien-3-ones: Antiproliferative activity in prostate epithelial cell models and pharmacokinetic studies” (Eur J Med Chem, 2017).
pIC50: −log10 of the molar value.

Legend:
DU-145 [1] = assay: Antiproliferative activity against human DU145 cells assessed as decrease in cell viability after 3 days by WST assay; format: functional, cell-based; conditions: DU-145, 72 h
How it was run: (§1)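 Cells were seeded at 3,200 per well. PC-3 and LNCaP were grown in RPMI-1640 and DU-145 in EMEM, each with 10% FBS and 1% penicillin/streptomycin, at 37 °C and 5% CO2. Cells were exposed for 3 days to at least five concentrations, with DMSO as vehicle control. WST-1 reagent was then added for 3 h at 37 °C and absorbance read at 430 nm. IC50 came from linear inhibition, averaged over triplicates.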

PC-3 [2] = assay: Antiproliferative activity against human PC3 cells assessed as decrease in cell viability after 3 days by WST assay; format: functional, cell-based; conditions: PC-3, 72 h; how it was run: as §1
PWR-1E [3] = assay: Antiproliferative activity against human PWR-1E cells expressing androgen receptor and PSA assessed as decrease in cell viability after 3 days by WST assay; format: functional, cell-based; conditions: 72 h
How it was run: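 Non-malignant prostate epithelial PWR-1E (adenovirus 12/SV40-immortalized) was seeded at 5,000 per well. Cells were exposed for 3 days at 37 °C in a CO2 incubator to at least five concentrations, with DMSO as vehicle control. WST-1 reagent was then added for 3 h at 37 °C and absorbance read at 430 nm. IC50 came from linear inhibition, as the mean of triplicate determinations.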

LNCaP [4] = assay: Antiproliferative activity against human LNCAP cells assessed as decrease in cell viability after 3 days by WST assay; format: functional, cell-based; conditions: 72 h; how it was run: as §1
LNCaP [5] = assay: Potency index, ratio of curcumin IC50 to test compound IC50 for human LNCAP cells; format: functional
PC-3 [6] = assay: Potency index, ratio of curcumin IC50 to test compound IC50 for human PC3 cells; format: functional
DU-145 [7] = assay: Potency index, ratio of curcumin IC50 to test compound IC50 for human DU145 cells; format: functional
PWR-1E [8] = assay: Potency index, ratio of curcumin IC50 to test compound IC50 for human PWR-1E cells expressing androgen receptor and PSA; format: functional
[9] = Drug level in human liver microsomes treated with (1E,4E)-1-(1-(sec-Butyl)1H-imidazol-2-yl)-5-(2-methyl-4-(trifluoromethyl)thiazol-5-yl)penta-1,4-dien-3-one at 10 mM after 60 mins by UHPLC analysis; format: ADME, microsome
How it was run: (§2)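 Pooled human liver microsomes in potassium phosphate buffer (pH 7.4) with NADPH solutions A and B were preincubated for 5 min at 37 °C. Compound was then added from a 10 mM stock (3 μL into 300 μL total) and incubated 60 min at 37 °C. Reactions were quenched with an equal volume of methanol and centrifuged (10,000 × g, 4 min, 4 °C). Supernatant went to UHPLC–high-resolution MS for metabolite identification.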

[10] = Retention time of the compound; format: physicochemical
[11] = Drug level in human liver microsomes treated with (1E,4E)-1-(1-Ethyl1H-benzo[d]imidazol-2-yl)-5-(2-methyl-4-(trifluoromethyl)thiazol-5-yl)penta-1,4-dien-3-one at 10 mM after 60 mins by UHPLC analysis; format: ADME, microsome; conditions: 1 h; how it was run: as §2
[12] = Plasma concentration in Sprague-Dawley rat at 10 mg/kg administered via oral gavage measured at 1 hr by HPLC-MS/MS analysis; format: ADME, organism-based
[13] = Plasma concentration in Sprague-Dawley rat at 10 mg/kg administered via oral gavage measured after 1 day by HPLC-MS/MS analysis; format: ADME, organism-based
[14] = AUC in Sprague-Dawley rat at 10 mg/kg administered via oral gavage by HPLC-MS/MS analysis; format: ADME, organism-based; conditions: in vivo
CWR22R = assay: Antiproliferative activity against human 22Rv1 cells expressing androgen receptor splice variants assessed as decrease in cell viability after 5 days by trypan blue exclusion assay; format: functional, cell-based; conditions: 22Rv1, 120 h
[15] = Tmax in Sprague-Dawley rat at 10 mg/kg administered via oral gavage by HPLC-MS/MS analysis; format: ADME, organism-based; conditions: in vivo
VCaP = assay: Antiproliferative activity against human VCaP cells expressing androgen receptor splice variants assessed as decrease in cell viability after 5 days by trypan blue exclusion assay; format: functional, cell-based; conditions: 120 h
[16] = Plasma concentration in Sprague-Dawley rat at 10 mg/kg administered via oral gavage measured at 3 hrs by HPLC-MS/MS analysis; format: ADME, organism-based
[17] = Cmax in Sprague-Dawley rat at 10 mg/kg administered via oral gavage by HPLC-MS/MS analysis; format: ADME, organism-based; parameters: dose 10 mg/kg, route oral; conditions: in vivo
Rattus norvegicus = assay: Acute toxicity in Sprague-Dawley rat assessed as mortality at 10 mg/kg administered via oral gavage after 72 hrs; format: organism-based; conditions: in vivo
How it was run: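 Male Sprague-Dawley rats (250–300 g, n = 4) each received a single 10 mg/kg oral gavage dose. The vehicle was 5% DMSO, 40% polyethylene glycol 400 and 55% saline. Blood was drawn from the lateral tail vein at 1, 3, 6 and 24 h for plasma drug levels. Toxicity was scored as observed deaths after dosing.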

[18] = Plasma concentration in Sprague-Dawley rat at 10 mg/kg administered via oral gavage measured at 6 hrs by HPLC-MS/MS analysis; format: ADME, organism-based
[19] = Antiproliferative activity against human LNCaP95 cells expressing androgen receptor splice variants assessed as decrease in cell viability after 5 days by trypan blue exclusion assay; format: functional, cell-based; conditions: LNCaP-95, 120 h

SMILES	pIC50 (DU-145 [1])	pIC50 (PC-3 [2])	pIC50 (PWR-1E [3])	pIC50 (LNCaP [4])	Ratio IC50 (PC-3 [6])	Ratio IC50 (DU-145 [7])	Ratio IC50 (PWR-1E [8])	Retention_time [10] [min]	also measured
CCCn1c(/C=C/C(=O)/C=C/c2ccccn2)nc2ccccc21	6.49	6.60	7.70	6.77	102	82	443	–	Ratio IC50 (LNCaP [5]): 80
CCC(C)n1cc(O)nc1/C=C/C(=O)/C=C/c1sc(C)nc1C(F)(F)F (stereo not given)	–	–	–	–	–	–	–	3.32	Drug metabolism [9]: Metabolite_Detected
CCn1c(/C=C/C(=O)/C=C(\O)c2sc(C)nc2C(F)(F)F)nc2ccccc21	–	–	–	–	–	–	–	4.66	Drug metabolism [11]: Metabolite_Detected
CC(C)n1c(/C=C/C(=O)/C=C/c2ccccn2)nc2ccccc21	6.92	7.40	8.00	7.52	636	219	885	–	concentration at 1 h [12]: 823 ng/mL; concentration at 24 h [13]: 103 ng/mL; AUC [14]: 17600 ng·h/mL; pIC50 (CWR22R): 6.35; Tmax [15]: 3 h; pIC50 (VCaP): 6.19; concentration at 3 h [16]: 4260 ng/mL; Cmax [17]: 13.5 µM; Activity (Rattus norvegicus): Toxic; concentration at 6 h [18]: 456 ng/mL; pIC50 [19]: 6.59
